Laboratory results taken from ChEMBL document CHEMBL1649483, “Molecular analysis of the gyrA and gyrB quinolone resistance-determining regions of fluoroquinolone-resistant Clostridium difficile mutants selected in vitro” (2009).
Values after ≈ are worked out from the molar mass of the structure shown.

Columns and labels:
Type in all cases: functional
Clostridioides difficile [1] = assay: Antimicrobial activity against Clostridium difficile 630f selected after 4 ug/ml of moxifloxacin by Etest method
Summary of the method: (§1)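 Stable in vitro-selected mutant tested for gatifloxacin susceptibility by Etest, per the manufacturer's instructions, with an 8 μg/ml breakpoint. For selection, the parent was grown in antibiotic-free brain heart infusion (BHI) for 24 h at 35°C under anaerobic conditions. […] Later steps used double the MIC. Stability was confirmed by three subcultures.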

Clostridioides difficile [2] = assay: Antimicrobial activity against Clostridium difficile A422 expressing tcdA and tcdB gene by Etest method
Summary of the method: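 Parent clinical or nontoxigenic isolate tested for gatifloxacin susceptibility by Etest, run per the manufacturer's instructions; a fluoroquinolone breakpoint of 8 μg/ml was applied.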

Clostridioides difficile [3] = assay: Antimicrobial activity against Clostridium difficile 630c selected after 2 ug/ml of moxifloxacin by Etest method; summary of the method: as §1
Clostridioides difficile [4] = assay: Antimicrobial activity against Clostridium difficile CD5d harboring GyrB Ser416Ala mutant gene selected after 4 ug/ml of moxifloxacin by Etest method
Clostridioides difficile [5] = assay: Antimicrobial activity against Clostridium difficile CD5C harboring GyrB Ser416Ala mutant gene selected after 4 ug/ml of levofloxacin by Etest method
Clostridioides difficile [6] = assay: Antimicrobial activity against Clostridium difficile 630A selected after 4 ug/ml of levofloxacin by Etest method; summary of the method: as §1
Clostridioides difficile [7] = assay: Antimicrobial activity against Clostridium difficile A422f selected after 4 ug/ml of moxifloxacin by Etest method; summary of the method: as §1
Clostridioides difficile [8] = assay: Antimicrobial activity against Clostridium difficile C253h harboring GyrA Ala118Ser mutant gene selected after 8 ug/ml of moxifloxacin by Etest method
Clostridioides difficile [9] = assay: Antimicrobial activity against Clostridium difficile CD5i harboring GyrA Ala92Glu and GyrB Ser416Ala mutant genes selected after 8 ug/ml of moxifloxacin by Etest method
Clostridioides difficile [10] = assay: Antimicrobial activity against Clostridium difficile 630d selected after 4 ug/ml of moxifloxacin by Etest method; summary of the method: as §1
Clostridioides difficile [11] = assay: Antimicrobial activity against Clostridium difficile CD5F harboring GyrB Ser416Ala mutant gene selected after 8 ug/ml of levofloxacin by Etest method
Clostridioides difficile [12] = assay: Antimicrobial activity against Clostridium difficile 630b selected after 2 ug/ml of moxifloxacin by Etest method; summary of the method: as §1
Clostridioides difficile [13] = assay: Antimicrobial activity against Clostridium difficile C253E selected after 8 ug/ml of levofloxacin by Etest method
Clostridioides difficile [14] = assay: Antimicrobial activity against Clostridium difficile C253c selected after 2 ug/ml of moxifloxacin by Etest method
Clostridioides difficile [15] = assay: Antimicrobial activity against Clostridium difficile A422C selected after 4 ug/ml of levofloxacin by Etest method; summary of the method: as §1
Clostridioides difficile [16] = assay: Antimicrobial activity against Clostridium difficile A422D harboring GyrB Leu451Phe mutant gene selected after 8 ug/ml of levofloxacin by Etest method; summary of the method: as §1
Clostridioides difficile [17] = assay: Antimicrobial activity against Clostridium difficile CD5a harboring GyrB Ser416Ala mutant gene selected after 2 ug/ml of moxifloxacin by Etest method
Clostridioides difficile [18] = assay: Antimicrobial activity against Clostridium difficile BI2c harboring GyrB Arg447Lys mutant gene selected after 2 ug/ml of moxifloxacin by Etest method; summary of the method: as §1
Clostridioides difficile [19] = assay: Antimicrobial activity against Clostridium difficile A422d selected after 4 ug/ml of moxifloxacin by Etest method; summary of the method: as §1
Clostridioides difficile [20] = assay: Antimicrobial activity against Clostridium difficile A422F harboring GyrB Leu451Phe mutant gene selected after 8 ug/ml of levofloxacin by Etest method; summary of the method: as §1
Clostridioides difficile [21] = assay: Antimicrobial activity against Clostridium difficile 630g harboring GyrB […] mutant gene selected after 8 ug/ml of moxifloxacin by Etest method; summary of the method: as §1
Clostridioides difficile [22] = assay: Antimicrobial activity against Clostridium difficile A422B selected after 4 ug/ml of levofloxacin by Etest method; summary of the method: as §1
Clostridioides difficile [23] = assay: Antimicrobial activity against Clostridium difficile 630C selected after 4 ug/ml of levofloxacin by Etest method; summary of the method: as §1
Clostridioides difficile [24] = assay: Antimicrobial activity against Clostridium difficile C253C selected after 4 ug/ml of levofloxacin by Etest method
Clostridioides difficile [25] = assay: Antimicrobial activity against Clostridium difficile BI2d harboring GyrB Arg447Lys and Asp426Asn mutant gene selected after 32 ug/ml of moxifloxacin by Etest method; summary of the method: as §1
Clostridioides difficile [26] = assay: Antimicrobial activity against Clostridium difficile BI2D harboring GyrB Glu466Lys mutant gene selected after 8 ug/ml of levofloxacin by agar dilution method
Clostridioides difficile [27] = assay: Antimicrobial activity against Clostridium difficile BI2d harboring GyrB Arg447Lys and Asp426Asn mutant gene selected after 32 ug/ml of moxifloxacin by agar dilution method
Clostridioides difficile [28] = assay: Antimicrobial activity against Clostridium difficile 630g harboring GyrB […] mutant gene selected after 8 ug/ml of moxifloxacin by agar dilution method
Clostridioides difficile [29] = assay: Antimicrobial activity against Clostridium difficile A422b selected after 2 ug/ml of moxifloxacin by agar dilution method
Clostridioides difficile [30] = assay: Antimicrobial activity against Clostridium difficile 630c selected after 2 ug/ml of moxifloxacin by agar dilution method
Clostridioides difficile [31] = assay: Antimicrobial activity against Clostridium difficile 630e selected after 4 ug/ml of moxifloxacin by agar dilution method
Clostridioides difficile [32] = assay: Antimicrobial activity against Clostridium difficile C253C selected after 4 ug/ml of levofloxacin by agar dilution method
Clostridioides difficile [33] = assay: Antimicrobial activity against Clostridium difficile A422A selected after 4 ug/ml of levofloxacin by agar dilution method
Clostridioides difficile [34] = assay: Antimicrobial activity against Clostridium difficile BI2A selected after 4 ug/ml of levofloxacin by agar dilution method
Clostridioides difficile [35] = assay: Antimicrobial activity against Clostridium difficile CD5d harboring GyrB Ser416Ala mutant gene selected after 4 ug/ml of moxifloxacin by agar dilution method
Clostridioides difficile [36] = assay: Antimicrobial activity against Clostridium difficile A422D harboring GyrB Leu451Phe mutant gene selected after 8 ug/ml of levofloxacin by agar dilution method
Clostridioides difficile [37] = assay: Antimicrobial activity against Clostridium difficile C253g harboring GyrA Ala118Ser mutant gene selected after 8 ug/ml of moxifloxacin by agar dilution method
Clostridioides difficile [38] = assay: Antimicrobial activity against Clostridium difficile 630h harboring GyrB […] mutant gene selected after 8 ug/ml of moxifloxacin by agar dilution method
Clostridioides difficile [39] = assay: Antimicrobial activity against Clostridium difficile CD5b harboring GyrB Ser416Ala mutant gene selected after 2 ug/ml of moxifloxacin by agar dilution method
Clostridioides difficile [40] = assay: Antimicrobial activity against Clostridium difficile CD5a harboring GyrB Ser416Ala mutant gene selected after 2 ug/ml of moxifloxacin by agar dilution method
Clostridioides difficile [41] = assay: Antimicrobial activity against Clostridium difficile A422F harboring GyrB Leu451Phe mutant gene selected after 8 ug/ml of levofloxacin by agar dilution method
Clostridioides difficile [42] = assay: Antimicrobial activity against Clostridium difficile C253a selected after 2 ug/ml of moxifloxacin by agar dilution method
Clostridioides difficile [43] = assay: Antimicrobial activity against Clostridium difficile BI2 by agar dilution method

With `COc1c(N2CCNC(C)C2)c(F)cc2c(=O)c(C(=O)O)cn(C3CC3)c12` (stereo not drawn) [GATIFLOXACIN] the MIC (Clostridioides difficile [1]) was 2 µg/mL, the MIC (Clostridioides difficile [2]) was 0.75 µg/mL (≈ 2 µM) and the MIC (Clostridioides difficile [3]) was 0.75 µg/mL. For the same compound, the MIC (Clostridioides difficile [4]) was 0.75 µg/mL, the MIC (Clostridioides difficile [5]) was 0.5 µg/mL and the MIC (Clostridioides difficile [6]) was 0.75 µg/mL. The MIC (Clostridioides difficile [7]) was 1.5 µg/mL, the MIC (Clostridioides difficile [8]) was 8 µg/mL and the MIC (Clostridioides difficile [9]) was 3 µg/mL. For the same compound, the MIC (Clostridioides difficile [10]) was 2 µg/mL, the MIC (Clostridioides difficile [11]) was 2 µg/mL and the MIC (Clostridioides difficile [12]) was 0.75 µg/mL. For the same compound, the MIC (Clostridioides difficile [13]) was 1 µg/mL, the MIC (Clostridioides difficile [14]) was 1 µg/mL and the MIC (Clostridioides difficile [15]) was 1 µg/mL. The MIC (Clostridioides difficile [16]) was 2 µg/mL, the MIC (Clostridioides difficile [17]) was 0.75 µg/mL and the MIC (Clostridioides difficile [18]) was 1.5 µg/mL. The MIC (Clostridioides difficile [19]) was 1.5 µg/mL, the MIC (Clostridioides difficile [20]) was 2 µg/mL and the MIC (Clostridioides difficile [21]) was no less than 32 µg/mL. For the same compound, the MIC (Clostridioides difficile [22]) was 1 µg/mL, the MIC (Clostridioides difficile [23]) was 0.75 µg/mL and the MIC (Clostridioides difficile [24]) was 0.5 µg/mL. For the same compound, the MIC (Clostridioides difficile [25]) was 6 µg/mL.

`C[C@H]1COc2c(N3CCN(C)CC3)c(F)cc3c(=O)c(C(=O)O)cn1c23.C[C@H]1COc2c(N3CCN(C)CC3)c(F)cc3c(=O)c(C(=O)O)cn1c23.O` [LEVOFLOXACIN] gave an MIC (Clostridioides difficile [26]) of 16 µg/mL, an MIC (Clostridioides difficile [27]) of 64 µg/mL and an MIC (Clostridioides difficile [28]) of 64 µg/mL. The MIC (Clostridioides difficile [29]) was 4 µg/mL, the MIC (Clostridioides difficile [30]) was 4 µg/mL and the MIC (Clostridioides difficile [31]) was 4 µg/mL. The MIC (Clostridioides difficile [32]) was 1 µg/mL, the MIC (Clostridioides difficile [33]) was 1 µg/mL and the MIC (Clostridioides difficile [34]) was 1 µg/mL. It also gave an MIC (Clostridioides difficile [35]) of 2 µg/mL, an MIC (Clostridioides difficile [36]) of 2 µg/mL and an MIC (Clostridioides difficile [37]) of 64 µg/mL. It also gave an MIC (Clostridioides difficile [38]) of 64 µg/mL, an MIC (Clostridioides difficile [39]) of 2 µg/mL and an MIC (Clostridioides difficile [40]) of 2 µg/mL. It also gave an MIC (Clostridioides difficile [41]) of 2 µg/mL, an MIC (Clostridioides difficile [42]) of 4 µg/mL and an MIC (Clostridioides difficile [43]) of 2 µg/mL.
